Read-outs that look alike come from different tables or passages of the source. Where a SMILES comes first, the peptide text is derived from it. The star is where a group is joined. Cbz = O=C(OCc1ccccc1)* Bounds are passed on as bounds.

Results on 4 molecules are retold here after paper PMC4827872 (Chemical research in toxicology, 2015).

The test system of data set [1] is cultured cells. As to the kind of experiment: Cell viability. Format: cell-based. To be noted: any doses less than 7.5 µM; 24 h.
For data set [2], the target named is T1, DIO2 (Homo sapiens, UniProt Q92813).
T1 sequence (Q92813 1-273): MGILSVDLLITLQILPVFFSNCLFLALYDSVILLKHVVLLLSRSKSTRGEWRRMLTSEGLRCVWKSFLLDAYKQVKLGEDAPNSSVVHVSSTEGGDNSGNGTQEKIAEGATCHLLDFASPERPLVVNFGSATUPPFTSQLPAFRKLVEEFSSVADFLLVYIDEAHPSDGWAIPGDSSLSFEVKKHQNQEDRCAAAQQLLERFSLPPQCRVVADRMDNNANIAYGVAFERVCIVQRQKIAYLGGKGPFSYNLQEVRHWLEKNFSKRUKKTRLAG
As to the kind of experiment: DIO2 activity in primary human astrocyte cells exposed to test compounds. Format: cell-based. The gist of the method: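 Primary human astrocytes were grown on gelatin-coated dishes, moved to serum-free A-DMEM (30 nM selenium) 24 h before use, and induced with 10 µM forskolin. Exposure was 6 h (0.1% DMSO), with 100 nM rT3 as positive control. Microsomes (100,000×g, 60 min) were incubated 75 min at 37°C with DTT/EDTA/glycerol buffer. Net T3 was measured by LC/MS/MS (fmol min−1 mg protein−1) and expressed as % vehicle control; n=8 from 2 experiments.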

Data set [3] addresses T1, DIO2. As to the kind of experiment: In vitro DIO2 kinetics and inhibition in microsomal preparations of H4 cells. Format: biochemical.
The conditions of data set [4]: human serum, cited from earlier work; for Average Serum Concentration: geometric mean or median.
The target of data set [5] is T1, DIO2. As to the kind of experiment: DIO2 activity in H4 glioma cells exposed to PBDEs/OH-BDEs. To be noted: for decrease in DIO2 activity with MG132 coexposure: plus 10 µM MG132. Format: cell-based.
Data set [6] concerns DIO2 mRNA. As to the kind of experiment: DIO2 mRNA expression. Format: cell-based, human. To be noted: Homo sapiens, 6 h, read-out: DIO2 mRNA expression ratio relative to the control value of 1.0.
Data set [7] can be described thus: Biotransformation assay in cultured cells. Format: in vitro ADME, human. Conditions: cells exposed for up to 48 h; 1 µM.
For data set [8], the system named is cultured cells. As to the kind of experiment: Cell membrane damage. Format: cell-based. Conditions: any doses less than 7.5 µM; 24 h. The gist of the method: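 Cells in 96-well plates, switched to serum-free A-DMEM with 30 nM selenium 24 h beforehand, then exposed 24 h to test compound added from 1,000× DMSO stocks (final DMSO 0.1%). Membrane damage was read as glucose-6-phosphate dehydrogenase activity released into the medium. Values were normalized to well DNA content and to DMSO vehicle controls.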

Substrate in data set [9]: NC(Cc1cc(I)c(Oc2cc(I)c(O)c(I)c2)c(I)c1)C(=O)O
The data set is described as follows: In vitro DIO2 kinetics and inhibition in microsomal preparations of H4 cells. Format: biochemical, human. To be noted: other: H4 microsomal fraction; T4 as substrate; no inhibitor; 37.0 °C.

In general, Ki refers to the equilibrium dissociation constant of an inhibitor or competing ligand from its target. Read a low Ki as tighter binding. Turning to `Brc1ccc(Oc2cc(Br)c(Br)cc2Br)c(Br)c1` [BDE-99], in [1], the “significant effects on viability” value is given as “not detected”. For the same molecule, the inhibition at 0.5 µM in data set [2] (6 h, read-out: decrease in DIO2 activity) amounted to 51.8 ± 8.6%; in data set [5] (6 h, read-out: decrease in DIO2 activity, H4 cells, 500 nM, 6 h exposure) it was 82.9 ± 6.7%; in [5] (12 h, read-out: decrease in DIO2 activity, H4 cells, 500 nM, 12 h exposure) it was 64.6 ± 2.8%. Also, the “decrease in DIO2 activity” value was 50% in data set [2] (primary astrocyte cells, doses of 500 nM or greater (abstract)); “up to 80%” in data set [5] (H4 cells, doses of 500 nM or greater (abstract)); “approximately 50%” in [5] (both cell types (primary astrocytes and H4 glioma), exposure for a few hours). The Ki in data set [3] came out at 33.3 µM. In data set [3] (H4 microsomes, 2 nM T4), the “concentrations at which DIO2 activity was inhibited” value is over 1 µM. For the same molecule, the “Vmax of DIO2 with inhibitor added” value in [3] (H4 microsomes, 20 µM BDE-99 added) is recorded as 50.6 ± 5.6 fmol min^−1 mg protein^−1. Besides, the inhibition at 90 µM in [3] (read-out: maximum inhibition of DIO2) stood at 45%. Also, the “Average Serum Concentration” value in data set [4] (ref 5) is 6.39 ng/g lipid; in data set [4] (ref 43) it was 3.0 ng/g lipid; in data set [4] (ref 52), 26.1 ng/g lipid. Further, the “Maximum Serum Concentration” value in data set [4] (ref 5) was 225 ng/g lipid; in data set [4] (ref 43), 33 ng/g lipid; in data set [4] (ref 52) it was 1,200 ng/g lipid. In data set [5] (6 h, read-out: decrease in DIO2 activity, H4 cells, 2,500 nM, 6 h exposure), the inhibition at 2.5 µM stood at 80.8 ± 4.7%. Moreover, in data set [5] (H4 cells, 500 nM, 6 h, relative to MG132 control), the “decrease in DIO2 activity with MG132 coexposure” value is listed as 45.5 ± 3.8%. In data set [5] (at the lowest dose that significantly decreased DIO2 activity), the “Significant DIO2 Effects in H4 Cells (%Ctrl)” value is 82.9%. For the same molecule, the mrna remaining at 0.5 µM in data set [6] was found to be 63 ± 6%. Further, in data set [6], the mrna remaining at 2.5 µM was found to be 59 ± 10%. In [7], the “metabolites formed in cells or cell culture media” value is on record as “Neither OH-BDEs nor debrominated PBDE metabolites were detected”. In data set [8], the “significant effects on membrane damage” value is “not detected”.

For `CC(C)C[C@@H](C=O)NC(=O)[C@H](CC(C)C)NC(=O)[C@H](CC(C)C)NC(=O)OCc1ccccc1` [MG132, reference compound] (Cbz-Leu-Leu-Leu-aldehyde), the “increase in basal DIO2 activity” value in data set [5] (H4 cells, 10 µM) is given as 73.5 ± 17.9%.

For the molecule `N[C@@H](Cc1ccc(Oc2cc(I)c(O)c(I)c2)c(I)c1)C(=O)O` [rT3, 3,3’,5’ Triiodothyronine, reference compound], the “decrease in DIO2 activity” value is 49.4 ± 4.1% in data set [2] (primary human astrocytes, 100 nM, 6 h, positive control) and 55.9% ± 3.6 in [5] (H4 cells, 100 nM, 6 h, no inhibitor coexposure (Figure 8)). For the same molecule, in data set [5] (H4 cells, 100 nM, 6 h), the “decrease in DIO2 activity with MG132 coexposure” value is 25.8 ± 2.3%.

B1: DIO2 (Homo sapiens) (protein)
chain: MGILSVDLLITLQILPVFFSNCLFLALYDSVILLKHVVLLLSRSKSTRGEWRRMLTSEGLRCVWKSFLLDAYKQVKLGEDAPNSSVVHVSSTEGGDNSGNGTQEKIAEGATCHLLDFASPERPLVVNFGSATUPPFTSQLPAFRKLVEEFSSVADFLLVYIDEAHPSDGWAIPGDSSLSFEVKKHQNQEDRCAAAQQLLERFSLPPQCRVVADRMDNNANIAYGVAFERVCIVQRQKIAYLGGKGPFSYNLQEVRHWLEKNFSKRUKKTRLAG
For orientation: Km means the concentration of substrate that gives half-maximal velocity. Turning to B1, in [9], the Km is given as 3.49 ± 0.94 nM and the Vmax is 47.5 ± 2.9 fmol min^−1 mg protein^−1.
